Records with an inconclusive call do not appear.

For this test, the system named is S. cerevisiae W303 JC-1 mitochondrial potential, flow cytometry. Put plainly: mitochondrial membrane depolarization in S. cerevisiae, mechanism study for antifungal respiration inhibitor project, flow cytometry, single point, powder samples (AID 624062). The settings on record: stronger effect = higher value. An outline of the steps:
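Test system: S. cerevisiae W303-1a yeast; medium: SD-CSM growth medium containing 2% glucose; measured by: flow cytometry, 488 nm excitation, JC-1 red FL2 and green FL1; reagent: JC-1 dye at 1 µg/mL; schedule: 4 h compound treatment at 30 °C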

For the molecule `CCOC(=O)N1C(=O)C2(CCCCC2)N(c2ccc(C)cc2)C1=S`, the mitochondrial depolarization score was 18.6.
